For series [1], the system named is Mus musculus. Briefly: Biodistribution of intravenously injected [82Br]-labeled compound in muscle of BDF1 female mice bearing subcutaneous Lewis lung carcinoma after 0.25 hours. Format: ADME, organism-based, Muscle tissue. The note with it: in vivo, iv. In outline: (§1)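 Female BDF1 mice with subcutaneous Lewis lung carcinoma given an iv injection of [82Br]-labelled nucleoside, 47-130 μg carrying 20-60 kBq 82Br. Tissues were excised, weighed wet and γ-counted. Values are percent injected dose per gram of wet tissue, mean ± standard deviation of six animals, with organ-to-tumour ratios derived.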

In series [2] the test system is Mus musculus. Briefly: Biodistribution of intravenously injected [82Br]-labeled compound in bone of BDF1 female mice bearing subcutaneous Lewis lung carcinoma after 1 hours. Format: ADME, organism-based, Bone element. Conditions: in vivo, iv. In outline:
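82Br-labeled nucleoside given intravenously to female BDF1 mice bearing subcutaneous Lewis lung carcinoma, at 47-130 μg carrying 20-60 kBq. Mice sacrificed at each time point. Wet-weighed tissues γ-counted. Values are percent injected dose per gram wet tissue, mean ± SD, n = 6.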

In series [3] the test system is Mus musculus. Briefly: Biodistribution of intravenously injected [82Br]-labeled compound in liver of BDF1 female mice bearing subcutaneous Lewis lung carcinoma after 2 hours. Format: ADME, organism-based. The note with it: in vivo, iv. Summed up: as §1
The subject of series [4] is Mus musculus. Briefly: Biodistribution of intravenously injected [82Br]-labeled compound in stomach of BDF1 female mice bearing subcutaneous Lewis lung carcinoma after 1 hours. It is filed as ADME, organism-based. Conditions: in vivo, iv.
Series [5] relates to Mus musculus. Briefly: Biodistribution of intravenously injected [82Br]-labeled compound in skin of BDF1 female mice bearing subcutaneous Lewis lung carcinoma after 0.25 hours. It is filed as ADME, organism-based, Zone of skin. The note with it: in vivo, iv. Summed up: as §1
The test system of series [6] is Mus musculus. As to the kind of experiment: Biodistribution of intravenously injected [82Br]-labeled compound in stomach of BDF1 female mice bearing subcutaneous Lewis lung carcinoma after 4 hours. The note with it: in vivo, iv. It is filed as ADME, organism-based.
The test system of series [7] is Mus musculus. Briefly: Biodistribution of intravenously injected [82Br]-labeled compound in stomach of BDF1 female mice bearing subcutaneous Lewis lung carcinoma after 0.25 hours. It is filed as ADME, organism-based. Conditions: in vivo, iv.
Series [8] relates to Mus musculus. Briefly: Biodistribution of intravenously injected [82Br]-labeled compound in spleen of BDF1 female mice bearing subcutaneous Lewis lung carcinoma after 0.25 hours. It is filed as ADME, organism-based. The note with it: in vivo, iv. Summed up: as §1
Series [9] relates to Mus musculus. As to the kind of experiment: Biodistribution of intravenously injected [82Br]-labeled compound in stomach of BDF1 female mice bearing subcutaneous Lewis lung carcinoma after 0.50 hours. It is filed as ADME, organism-based. The note with it: in vivo, iv, 0.5 h.
In series [10] the test system is Mus musculus. Briefly: Biodistribution of intravenously injected [82Br]-labeled compound in muscle of BDF1 female mice bearing subcutaneous Lewis lung carcinoma after 2 hours. It is filed as ADME, organism-based, Muscle tissue. The note with it: in vivo, iv. In outline:
as §1

Series [11] has as its system Mus musculus. Briefly: Biodistribution of intravenously injected [82Br]-labeled compound in heart of BDF1 female mice bearing subcutaneous Lewis lung carcinoma after 8 hours. Format: ADME, organism-based. Conditions: in vivo, iv. Summed up: as §1
The test system of series [12] is Mus musculus. As to the kind of experiment: Biodistribution of intravenously injected [82Br]-labeled compound in liver of BDF1 female mice bearing subcutaneous Lewis lung carcinoma after 24 hours. It is filed as ADME, organism-based. Conditions: in vivo, iv. Summed up:
as §1

For series [13], the system named is Mus musculus. Briefly: Biodistribution of intravenously injected [82Br]-labeled compound in heart of BDF1 female mice bearing subcutaneous Lewis lung carcinoma after 1 hours. It is filed as ADME, organism-based. The note with it: in vivo, iv. In outline: as §1
For series [14], the system named is Mus musculus. Briefly: Biodistribution of intravenously injected [131I]-labeled compound in gut of BDF1 female mice bearing subcutaneous Lewis lung carcinoma after 4 hours. It is filed as ADME, organism-based. The note with it: in vivo, iv. In outline:
(§2)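 Female BDF1 mice bearing subcutaneous Lewis lung carcinoma received a single intravenous dose of 0.5-1.8 μg of the 131I-labeled nucleoside (55-110 kBq). They were sacrificed at set times, and tissues were weighed wet and γ-counted. Activity is expressed as percent of injected dose per gram of wet tissue, given as mean ± standard deviation for six animals.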

Series [15] is filed under the species Mus musculus. Briefly: Urinary iodide observed in BDF1 female mice bearing lewis lung tumor after 24 hr of injected [131I]-compound. It is filed as functional, tissue-based. The note with it: Urine.
Series [16] has as its system Mus musculus. Briefly: Biodistribution of intravenously injected [131I]-labeled compound in stomach of BDF1 female mice bearing subcutaneous Lewis lung carcinoma after 4 hours. Format: ADME, organism-based. Conditions: in vivo, iv. Summed up:
(§3)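 Female BDF1 mice with subcutaneous Lewis lung carcinoma given i.v. 0.5-1.8 μg of 131I-labeled nucleoside (55-110 kBq). Killed at set times. Tissues weighed wet and γ-counted. Radioactivity expressed as percent injected dose per gram wet tissue, mean ± SD of six animals.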

For series [17], the system named is Mus musculus. Briefly: Biodistribution of intravenously injected [131I]-labeled compound in bone of BDF1 female mice bearing subcutaneous Lewis lung carcinoma after 8 hours. It is filed as ADME, organism-based, Bone element. The note with it: in vivo, iv. Summed up: as §2
Series [18] concerns Mus musculus. Briefly: Biodistribution of intravenously injected [131I]-labeled compound in tumor of BDF1 female mice bearing subcutaneous Lewis lung carcinoma after 1 hours. It is filed as ADME, organism-based. The note with it: in vivo, iv. In outline:
as §3

Series [19] concerns Mus musculus. Briefly: Biodistribution of intravenously injected [131I]-labeled compound in muscle of BDF1 female mice bearing subcutaneous Lewis lung carcinoma after 0.5 hours. It is filed as ADME, organism-based, Muscle tissue. The note with it: in vivo, iv. Summed up:
as §2

Series [20] relates to Mus musculus. Briefly: Biodistribution of intravenously injected [131I]-labeled compound in lung of BDF1 female mice bearing subcutaneous Lewis lung carcinoma after 2 hours. The note with it: in vivo, iv. Format: ADME, organism-based. In outline:
as §2

Series [21] has as its system Mus musculus. As to the kind of experiment: Biodistribution of intravenously injected [131I]-labeled compound in bone of BDF1 female mice bearing subcutaneous Lewis lung carcinoma after 1 hours. Conditions: in vivo, iv. Format: ADME, organism-based, Bone element. Summed up:
as §2

For series [22], the species on record is Mus musculus. As to the kind of experiment: Urinary [131I]5-iodouracil observed in BDF1 female mice bearing lewis lung tumor after 0-0.5 hr of injected [131I]-compound. Format: functional, tissue-based. Conditions: Urine.
The species named for series [23] is Mus musculus. As to the kind of experiment: Urinary [131I]- compound observed in BDF1 female mice bearing lewis lung tumor after 0-0.5 h of injected [131I]-compound. Conditions: Urine. Format: functional, tissue-based.
In series [24] the test system is Mus musculus. Briefly: Biodistribution of intravenously injected [131I]-labeled compound in tumor of BDF1 female mice bearing subcutaneous Lewis lung carcinoma after 2 hours. The note with it: in vivo, iv. It is filed as ADME, organism-based. Summed up:
as §3

Series [25] is filed under the species Mus musculus. As to the kind of experiment: Other urinary compounds observed in BDF1 female mice bearing lewis lung tumor after 6-7 hr of injected [131I]-compound. Format: functional, tissue-based. The note with it: Urine.
Series [26] is filed under the species Mus musculus. As to the kind of experiment: Urinary [131I]- compound observed in BDF1 female mice bearing lewis lung tumor after 6-7 hr of injected [131I]-compound. It is filed as functional, tissue-based. The note with it: Urine.
The subject of series [27] is Mus musculus. Briefly: Biodistribution of intravenously injected [131I]-labeled compound in kidney of BDF1 female mice bearing subcutaneous Lewis lung carcinoma after 0.5 hours. It is filed as ADME, organism-based. Conditions: in vivo, iv. Summed up: as §2
Series [28] has as its system Mus musculus. As to the kind of experiment: Biodistribution of intravenously injected [131I]-labeled compound in bone of BDF1 female mice bearing subcutaneous Lewis lung carcinoma after 0.5 hours. It is filed as ADME, organism-based, Bone element. Conditions: in vivo, iv. Summed up: as §2
Series [29] concerns Mus musculus. Briefly: Biodistribution of intravenously injected [131I]-labeled compound in skin of BDF1 female mice bearing subcutaneous Lewis lung carcinoma after 0.50 hours. Conditions: in vivo, iv, 0.5 h. Format: ADME, organism-based, Zone of skin. Summed up: as §3
Series [30] deals with Mus musculus. As to the kind of experiment: Biodistribution of intravenously injected [131I]-labeled compound in liver of BDF1 female mice bearing subcutaneous Lewis lung carcinoma after 0.25 hours. Format: ADME, organism-based. Conditions: in vivo, iv. Summed up:
as §2

Series [31] concerns Mus musculus. Briefly: Biodistribution of intravenously injected [131I]-labeled compound in gut of BDF1 female mice bearing subcutaneous Lewis lung carcinoma after 8 hours. Format: ADME, organism-based. The note with it: in vivo, iv. In outline: as §2
Series [32] deals with Mus musculus. Briefly: Biodistribution of intravenously injected [131I]-labeled compound in kidney of BDF1 female mice bearing subcutaneous Lewis lung carcinoma after 8 hours. It is filed as ADME, organism-based. The note with it: in vivo, iv. In outline: as §2
The test system of series [33] is Mus musculus. As to the kind of experiment: Biodistribution of intravenously injected [131I]-labeled compound in spleen of BDF1 female mice bearing subcutaneous Lewis lung carcinoma after 24 hours. Format: ADME, organism-based. The note with it: in vivo, iv. Summed up: as §3
Series [34] concerns Mus musculus. Briefly: Biodistribution of intravenously injected [131I]-labeled compound in blood of BDF1 female mice bearing subcutaneous Lewis lung carcinoma after 8 hours. It is filed as ADME, organism-based. Conditions: in vivo, iv. Summed up:
as §2

Series [35] has as its system Mus musculus. As to the kind of experiment: Biodistribution of intravenously injected [131I]-labeled compound in gut of BDF1 female mice bearing subcutaneous Lewis lung carcinoma after 0.25 hours. It is filed as ADME, organism-based. Conditions: in vivo, iv. Summed up: as §2
Series [36] relates to Mus musculus. As to the kind of experiment: Biodistribution of intravenously injected [131I]-labeled compound in bone of BDF1 female mice bearing subcutaneous Lewis lung carcinoma after 4 hours. Format: ADME, organism-based, Bone element. Conditions: in vivo, iv. Summed up: as §2
For series [37], the system named is Mus musculus. As to the kind of experiment: Biodistribution of intravenously injected [131I]-labeled compound in stomach of BDF1 female mice bearing subcutaneous Lewis lung carcinoma after 2 hours. It is filed as ADME, organism-based. The note with it: in vivo, iv. Summed up:
as §3

For series [38], the system named is Mus musculus. Briefly: Biodistribution of intravenously injected [131I]-labeled compound in kidney of BDF1 female mice bearing subcutaneous Lewis lung carcinoma after 24 hours. It is filed as ADME, organism-based. Conditions: in vivo, iv. In outline:
as §2

Injected dose/g and Radioactive constituents data for 2 compounds are collected here from ChEMBL document CHEMBL1124493, “Synthesis and tumor uptake of 5-82Br- and 5-131I-labeled 5-halo-1-(2-fluoro-2-deoxy-beta-D-ribofuranosyl)uracils” (J Med Chem, 1989).

The structures appear in SMILES notation.

For `O=c1[nH]c(=O)n([C@H]2O[C@@H](CO)[C@H](O)[C@H]2F)cc1Br`, the Injected dose/g in the series with Mus musculus [1] came out at 0.89%; with Mus musculus [2], 0.26%; with Mus musculus [3] it was 0.32%; in the series with Mus musculus [4] it was 0.5%; with Mus musculus [5], 1.39%; in the series on Mus musculus [6], 0.4%. The Injected dose/g with Mus musculus [7] is 1.29%; in the series on Mus musculus [8], 1.06%; in the series with Mus musculus [9], 0.79%; with Mus musculus [10] it was 0.19%; in the series on Mus musculus [11], 0.45%; in the series with Mus musculus [12], 0.18%. For the same compound, the Injected dose/g with Mus musculus [13] stood at 0.44%.
For `O=c1[nH]c(=O)n([C@@H]2O[C@H](CO)[C@@H](O)[C@H]2F)cc1I`, the Injected dose/g in the series on Mus musculus [14] turned out to be 2.1%; with Mus musculus [16], 5.7%; in the series with Mus musculus [17] it was 0.7%; in the series with Mus musculus [18] it was 4.1%; in the series on Mus musculus [19], 2%; with Mus musculus [20] it was 5.1%. The Injected dose/g is on record as 1.5% with Mus musculus [21]; 3.8% in the series on Mus musculus [24]; 18.5% with Mus musculus [27]; 1.8% in the series on Mus musculus [28]; 3.8% in the series on Mus musculus [29]; 5.3% in the series on Mus musculus [30]. The Injected dose/g in the series with Mus musculus [31] came to 1.3%; in the series with Mus musculus [32] it was 4.1%; in the series with Mus musculus [33], 0.5%; in the series with Mus musculus [34] it was 4.1%; in the series with Mus musculus [35], 3.1%; with Mus musculus [36] it was 1.3%. Also, the results for the Injected dose/g with Mus musculus [37] and with Mus musculus [38] were 4% and 0.14%, respectively. Also, the Radioactive constituents in the series listed under Mus musculus [15] turned out to be 62.6%; in the series filed under Mus musculus [22], 1.8%; in the series filed under Mus musculus [23], 90.8%; in the series filed under Mus musculus [25], 0%; in the series filed under Mus musculus [26] it was 60.2%.
